What is called EC50 is the concentration giving half of the maximal effect. Low readings indicate greater potency, high ones weaker potency. The CC50 is the concentration giving 50% cytotoxicity. A low value points to harm at low concentration. One may read the half-life as the time needed for the level to fall by half in the phase considered. A higher half-life goes with slow loss.

The results in this text go back to ChEMBL document CHEMBL1135913, “Structure-based design, synthesis, and biological evaluation of irreversible human rhinovirus 3C protease inhibitors. 6. Structure-activity studies of orally bioavailable, 2-pyridone-containing peptidomimetics” (J Med Chem, 2002).

Data set [1] addresses T1, Human rhinovirus A protease (Human rhinovirus sp., UniProt Q4U254).
T1 sequence (Q4U254 whole entry): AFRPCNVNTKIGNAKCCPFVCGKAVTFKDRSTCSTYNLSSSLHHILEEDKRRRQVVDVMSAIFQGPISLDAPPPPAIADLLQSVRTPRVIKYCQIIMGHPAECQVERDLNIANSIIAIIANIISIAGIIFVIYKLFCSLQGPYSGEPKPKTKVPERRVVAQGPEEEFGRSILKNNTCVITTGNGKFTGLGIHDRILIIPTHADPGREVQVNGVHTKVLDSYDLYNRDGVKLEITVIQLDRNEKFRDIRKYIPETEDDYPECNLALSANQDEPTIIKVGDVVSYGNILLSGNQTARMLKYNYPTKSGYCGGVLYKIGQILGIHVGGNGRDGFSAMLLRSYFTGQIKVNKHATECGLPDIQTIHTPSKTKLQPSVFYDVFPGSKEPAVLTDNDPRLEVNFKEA
As to the kind of experiment: Inhibition of HRV Protease 3CP (serotype 14). On the set-up: species or system Rhinovirus B.

Data set [2] addresses T2, Human rhinovirus A protease (Human rhinovirus sp.) (UniProt Q4U254).
T2 sequence (whole entry): T1 sequence (Q4U254 whole entry)
As to the kind of experiment: (§1) cytotoxicity against HRV Protease 3CP (serotype 14).

The target of data set [3] is T2, Human rhinovirus A protease (Human rhinovirus sp.). As to the kind of experiment: Inhibitory activity against Human Rhinovirus Protease 3C (serotype 14). The conditions noted are these: Rhinovirus B.
For data set [4] the target is unchanged. Briefly: cytotoxicity against HRV Protease 3CP (serotype 1A). Type of data set: functional.
A short description of data set [5]: Loss of compound (%metabolized) after 30 min exposure to human liver microsomes. The data set is classed as ADME, Microsome. Conditions: read-out: Metabolism. The method in brief: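 Pooled human liver microsomes (1 mg/mL, 6–8 livers) with 2 mM NADPH in 100 mM potassium phosphate pH 7.4 were preincubated 1 min at 37 °C. Compound was added at 25 μM and incubated 30 min, then quenched with acetonitrile. Loss was measured against time-zero controls by reversed-phase HPLC with UV at 215 nm.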

The target in data set [6] is T2, Human rhinovirus A protease (Human rhinovirus sp.). Briefly: cytotoxicity against HRV Protease 3CP (serotype 10). The data set is classed as functional.
Data set [7] has the same target. The data set is described as §1. The data set is classed as functional.
Data set [8] has the same target. As to the kind of experiment: cytotoxicity against HRV Protease 3CP (serotype 14),. The data set is classed as functional.
Data set [9] has the same target. As to the kind of experiment: cytotoxicity against HRV Protease 3CP (serotype 1A),. Type of data set: functional.
For data set [10] the target is unchanged. As to the kind of experiment: cytotoxicity against HRV Protease 3CP (serotype 10),. Type of data set: functional.
Data set [11] can be described thus: Half life upon exposure to human plasma. Type of data set: ADME, cell-free. The method in brief:
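Pooled heparinized human plasma from 10 donors (stored at -70 °C), or 100 mM potassium phosphate buffer pH 7.4, n = 3 each. Compound added from fresh 5 mM acetonitrile stock to 25 μM final. Incubated at 37 °C for 1–3 h with regular sampling, acetonitrile precipitation, HPLC-UV at 212 nm. Half-life from linear regression of mean concentration–time data.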

Data set [12] has as its target T2, Human rhinovirus A protease (Human rhinovirus sp.). Briefly: cytotoxicity against Human Rhinovirus Protease 3C (serotype 14). Type of data set: functional.
Data set [13] has the same target. Briefly: cytotoxicity against Human Rhinovirus Protease 3C (serotype 10). The data set is classed as functional.
Data set [14] has the same target. Briefly: cytotoxicity against Human Rhinovirus Protease 3C (serotype 1A). The data set is classed as functional.

The compound `CCOC(=O)/C=C/[C@H](CCC(N)=O)NC(=O)[C@H](Cc1ccccc1)n1cccc(NC(=O)C(C)(C)C)c1=O` returned an EC50 in data set [1] of 518 nM. For the same compound, the cytotoxic concentration (CC50) in [2] was over 10 µM. In addition, the K obs / 1 in data set [3] was found to be 5040 M⁻¹ s⁻¹.

As for `CCOC(=O)/C=C/[C@H](CCC(N)=O)NC(=O)[C@H](Cc1ccccc1)n1cccc(NC(C)=O)c1=O`, the response in [1] was half-maximal at 888 nM (EC50). This compound yielded a 50% cytotoxic concentration (CC50) in data set [2] of over 10 µM. Further, the K obs / 1 in data set [3] was determined as 7660 M⁻¹ s⁻¹.

For `CCOC(=O)/C=C/[C@H](C[C@@H]1CCNC1=O)NC(=O)[C@H](Cc1ccc(F)cc1)n1cccc(NC(=O)c2cc(C)on2)c1=O`, in [1], it took 2 nM to reach a half-maximal effect (EC50). In addition, the CC50 in data set [4], in data set [6] and in data set [7] was over 10 µM throughout. For the same compound, the metabolised at 0.5 h in data set [5] came to 95%. Moreover, in data set [3], the K obs / 1 was found to be 1.25e+06 M⁻¹ s⁻¹.

On to `CCOC(=O)/C=C/[C@H](CCC(N)=O)NC(=O)[C@H](Cc1ccccc1)n1cccc(NC(=O)C2CCCC2)c1=O`, for which the response in [1] was half-maximal at 34 nM (EC50). The compound also came in with a CC50 in data set [2] of over 10 µM. Moreover, the K obs / 1 in data set [3] amounted to 37400 M⁻¹ s⁻¹.

Regarding `CCOC(=O)/C=C/[C@H](CCC(N)=O)NC(=O)[C@H](Cc1ccccc1)n1ccc(C)c(NC(=O)OCc2ccccc2)c1=O`, in data set [3], the K obs / 1 stood at 25800 M⁻¹ s⁻¹.

In the case of `CCOC(=O)/C=C/[C@H](CCC(N)=O)NC(=O)[C@H](Cc1ccc(F)c(F)c1)n1cccc(NC(=O)OCc2ccccc2)c1=O`, it took 3 nM to reach a half-maximal effect in data set [1] (EC50). Further, the CC50 in data set [8], in [9] and in data set [10] was over 10 µM each time. In addition, the K obs / 1 in data set [3] worked out at 193000 M⁻¹ s⁻¹.

Take `CCOC(=O)/C=C/[C@H](C[C@@H]1CCNC1=O)NC(=O)[C@H](Cc1ccc(F)c(F)c1)n1cccc(NC(=O)c2cc(C)on2)c1=O`: in [1], the EC50 was determined as 1 nM. In addition, the half-maximal cytotoxic concentration (CC50) in data set [4], in data set [6] and in data set [7] was over 10 µM each time. Moreover, the metabolised at 0.5 h in [5] was found to be 80%. The half-life in data set [11] is 84 min. For the same compound, the K obs / 1 in [3] stood at 1.8e+06 M⁻¹ s⁻¹.

`CCOC(=O)/C=C/[C@H](C[C@H]1CCNC1=O)NC(=O)[C@H](Cc1ccccc1)n1cccc(NC(=O)OCc2ccccc2)c1=O` came in with a concentration giving a half-maximal response (EC50) in [1] of 469 nM. The compound further displayed a CC50 in data set [2] of over 10 µM. In addition, the K obs / 1 in [3] was determined as 6340 M⁻¹ s⁻¹.

On to `CCOC(=O)/C=C/[C@H](CCC(N)=O)NC(=O)[C@H](CC1CCCCC1)n1cccc(NC(=O)OCc2ccccc2)c1=O`, for which a half-maximal effect in [1] (EC50) was put at 178 nM. Besides, the CC50 in data set [2] is over 10 µM. The compound also yielded a K obs / 1 in data set [3] of 6500 M⁻¹ s⁻¹.

`CCOC(=O)/C=C/[C@H](CCC(N)=O)NC(=O)[C@H](Cc1ccccc1)n1cccc(NC(=O)C2SCCS2)c1=O` had a concentration giving a half-maximal response (EC50) in [1] of 104 nM. The CC50 in [4], in [6] and in [7] was over 10 µM throughout. In data set [3], this compound came in with a K obs / 1 of 114000 M⁻¹ s⁻¹.

As to `CCOC(=O)/C=C/[C@H](CCC(N)=O)NC(=O)[C@H](Cc1ccccc1)n1cccc(NC(=O)OCc2ccccc2)c1=O`, the CC50 in data set [12] is 50 µM; in data set [13] it was over 10 µM; in data set [14], over 10 µM.
